Data from ChEMBL document CHEMBL1123079, “Synthesis and biological activity of a novel adenosine analogue, 3-beta-D-ribofuranosylthieno[2,3-d]pyrimidin-4-one” (1985).

Key:
L1210 [1] = test: The concentration required to inhibit the growth of L-1210 leukemic cells was evaluated; 1E-3 to 1E-4; assay type: functional, cell-based; settings: Mus musculus
L1210 [2] = test: The concentration requiredi (cytidine+2'deoxycytidine) to inhibit the growth of L-1210 leukemic cells was evaluated; assay type: functional, cell-based; settings: Mus musculus
L1210 [3] = test: The concentration required to inhibit the growth of L-1210 leukemic cells was evaluated; 1E-4 to 1E-5; assay type: functional, cell-based; settings: Mus musculus
L1210 [4] = test: The concentration required (hypoxanthine+uridine) to inhibit the growth of L-1210 leukemic cells was evaluated; 2E-4 to 2E-5; assay type: functional, cell-based; settings: Mus musculus
L1210 [5] = test: The compound was tested for inhibition of L-1210 leukemic cell growth at 10 e-4 M along with 10e-5 M adenine.; assay type: functional, Mus musculus; set-up: scale not given: the % may be the effect or the level left
Method in brief: (§1)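 Static suspension cultures of murine L-1210 leukemic cells were grown in Fischer's medium with test compound at 10^-4 M plus 10^-5 M adenine or 10^-5 M adenosine. Read-out was the initial growth rate, the increase in cell number during the first 24 h of incubation, relative to untreated control cells (%).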

L1210 [6] = test: The compound was tested for inhibition of L-1210 leukemic cell growth at 5 x 10 e-5 M along with 10e-5 M adenosine.; assay type: functional, Mus musculus; set-up: scale not given: the % may be the effect or the level left
Method in brief: (§2)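 L-1210 cells were held in static suspension in Fischer's medium with test compound at 5 × 10^-5 M plus either 10^-5 M adenine or 10^-5 M adenosine. Cell numbers were counted, and the rate of increase over the first 24 h was taken as the initial growth rate, given as % of untreated control. Values are means, n = 2.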

L1210 [7] = test: The compound was tested for inhibition of L-1210 leukemic cell growth at 5 x 10 e-5 M along with 10e-5 M adenine.; assay type: functional, Mus musculus; set-up: scale not given: the % may be the effect or the level left; method in brief: as §2
L1210 [8] = test: The compound was tested for inhibition of L-1210 leukemic cell growth at 10 e-4 M along with 10e-5 M adenosine.; assay type: functional, Mus musculus; set-up: scale not given: the % may be the effect or the level left; method in brief: as §1
L1210 [9] = test: The compound was tested for inhibition of L-1210 leukemic cell growth at 10 e-4 M; assay type: functional, Mus musculus; set-up: scale not given: the % may be the effect or the level left
Method in brief: (§3)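 Murine L-1210 leukemic cells were grown in static suspension culture in Fischer's medium. Test compound was added at 5 × 10^-5 or 10^-4 M alone. Initial growth rate is the rate of increase in cell number over the first 24 h of incubation, expressed as % of untreated control. Values are mean (±SD), n = 5.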

L1210 [10] = test: The compound was tested for inhibition of L-1210 leukemic cell growth at 5 x 10 e-5 M; assay type: functional, Mus musculus; set-up: scale not given: the % may be the effect or the level left; method in brief: as §3
L1210 [11] = test: The concentration required to inhibit the growth of L-1210 leukemic cells was evaluated; 1E-4 to 5E-4; assay type: functional, cell-based; settings: Mus musculus

Nc1ccn([C@@H]2O[C@H](CO)[C@@H](O)[C@H]2O)c(=O)n1
Concentration (L1210 [1]): 1 mM
Concentration (L1210 [2]): 100 µM

Cc1cn([C@H]2C[C@H](O)[C@@H](CO)O2)c(=O)[nH]c1=O
Concentration (L1210 [3]): 100 µM
Concentration (L1210 [4]): 200 µM

O=c1ccn([C@@H]2O[C@H](CO)[C@@H](O)[C@H]2O)c(=O)[nH]1
Concentration (L1210 [1]): 1 mM

O=c1c2ccsc2ncn1C1O[C@H](CO)[C@@H](O)[C@H]1O (some centres not stated)
Control (L1210 [5]): 25%
Control (L1210 [6]): 57%
Control (L1210 [7]): 52%
Control (L1210 [8]): 50%
Control (L1210 [9]): 16%
Control (L1210 [10]): 32%

Nc1ccn([C@H]2C[C@H](O)[C@@H](CO)O2)c(=O)n1
Concentration (L1210 [11]): 100 µM
